Where a SMILES comes first, the peptide text is derived from it. The star is where a group is joined. Myristoyl = CCCCCCCCCCCCCC(=O)*
Tests used:
PKMζ = target: T1, PKMζ (Rattus norvegicus, UniProt P09217); test: LANCE TR-FRET in vitro kinase assay, purified PKMζ; format: biochemical
T1 sequence (P09217 1-409 isoform P09217-2): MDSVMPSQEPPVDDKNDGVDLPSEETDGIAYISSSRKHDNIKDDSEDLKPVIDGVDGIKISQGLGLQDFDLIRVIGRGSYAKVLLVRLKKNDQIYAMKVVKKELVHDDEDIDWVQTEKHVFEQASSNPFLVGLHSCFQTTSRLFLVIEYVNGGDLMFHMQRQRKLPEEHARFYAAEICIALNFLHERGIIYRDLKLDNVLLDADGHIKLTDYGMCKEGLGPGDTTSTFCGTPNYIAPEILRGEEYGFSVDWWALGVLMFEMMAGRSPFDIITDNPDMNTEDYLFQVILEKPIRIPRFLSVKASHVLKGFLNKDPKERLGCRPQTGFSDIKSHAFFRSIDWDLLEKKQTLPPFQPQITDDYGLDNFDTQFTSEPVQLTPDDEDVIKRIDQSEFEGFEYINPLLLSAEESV

PKCζ = target: T2, PKCζ (Rattus norvegicus, UniProt P09217); test: LANCE TR-FRET in vitro kinase assay, purified PKCζ; format: biochemical
T2 sequence (P09217 1-592): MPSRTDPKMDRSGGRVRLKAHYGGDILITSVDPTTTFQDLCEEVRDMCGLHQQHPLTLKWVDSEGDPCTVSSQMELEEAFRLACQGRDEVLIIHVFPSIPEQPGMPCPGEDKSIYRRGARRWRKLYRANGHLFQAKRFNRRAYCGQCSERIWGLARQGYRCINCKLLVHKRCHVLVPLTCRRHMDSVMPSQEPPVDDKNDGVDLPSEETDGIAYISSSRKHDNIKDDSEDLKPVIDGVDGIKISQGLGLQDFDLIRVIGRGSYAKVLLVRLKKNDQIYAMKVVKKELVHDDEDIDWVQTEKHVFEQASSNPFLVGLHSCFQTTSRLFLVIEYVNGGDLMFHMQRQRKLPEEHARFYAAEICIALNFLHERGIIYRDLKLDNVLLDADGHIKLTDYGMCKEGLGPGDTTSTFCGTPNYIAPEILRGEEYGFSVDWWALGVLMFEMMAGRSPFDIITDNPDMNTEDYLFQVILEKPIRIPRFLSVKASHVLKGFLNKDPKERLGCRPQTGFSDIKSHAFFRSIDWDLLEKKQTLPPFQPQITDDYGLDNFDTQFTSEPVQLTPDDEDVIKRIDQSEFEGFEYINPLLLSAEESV

PKCι = target: T3, PKCι (Rattus norvegicus, UniProt F1M7Y5); test: LANCE TR-FRET in vitro kinase assay, purified PKCι; format: biochemical
T3 sequence (F1M7Y5 1-596): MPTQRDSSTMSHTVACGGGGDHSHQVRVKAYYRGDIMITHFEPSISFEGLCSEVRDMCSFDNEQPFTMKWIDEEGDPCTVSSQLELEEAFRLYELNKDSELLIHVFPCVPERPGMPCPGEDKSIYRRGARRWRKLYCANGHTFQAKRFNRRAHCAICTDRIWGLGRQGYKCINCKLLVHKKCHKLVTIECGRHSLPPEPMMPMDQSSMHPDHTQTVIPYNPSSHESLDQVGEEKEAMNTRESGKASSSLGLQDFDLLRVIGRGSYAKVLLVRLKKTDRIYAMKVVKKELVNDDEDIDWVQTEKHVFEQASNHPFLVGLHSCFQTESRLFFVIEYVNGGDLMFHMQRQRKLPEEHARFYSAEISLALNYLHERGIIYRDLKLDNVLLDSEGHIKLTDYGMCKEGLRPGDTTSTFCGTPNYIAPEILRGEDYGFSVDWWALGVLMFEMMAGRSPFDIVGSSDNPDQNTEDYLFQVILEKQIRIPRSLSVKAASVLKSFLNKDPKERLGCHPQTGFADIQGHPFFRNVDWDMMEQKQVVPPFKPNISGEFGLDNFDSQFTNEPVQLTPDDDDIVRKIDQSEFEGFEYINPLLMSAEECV

[1] = test system: Prkcz−/− mice (cocaine reward memory); format: in vivo; details: ZIP 10 nmol/µl, 1 µl per side into NAc
How it was run: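 Two-chamber CPP with 20-min conditioning sessions; saline or cocaine 10 mg/kg i.p., counterbalanced. Bilateral cannulae placed in the NAc (1.40 mm anterior, ±1.0 mm lateral, −3.8 mm ventral) under ketamine/xylazine, with one week of recovery. ZIP at 10 mM in 0.9% saline, or saline, via injectors 0.7 mm past the guides, left 1 min. Index: cocaine-side time on test minus preconditioning time. Mice with placements outside the NAc (Nissl) and Grubbs outliers excluded.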

[2] = test system: object location memory in rats; details: ZIP bilaterally into the hippocampus; cited from earlier work
fear memory in rats = details: ZIP administration into the amygdala; cited from earlier work
[3] = test system: cocaine reward memory in rats; details: ZIP injection into the NAc; cited from earlier work
[4] = test system: Prkcz−/− mice (drug reward memory); test: Cocaine conditioned place preference, non-cannulated Prkcz−/− mice; format: in vivo; details: cocaine 10 mg/kg i.p.; male mice; t=0.153, P=0.88

For COc1ccc2c(c[n+](C)c3c4cc5c(cc4ccc23)OCO5)c1OC [Chelerythrine, chelerythrine], the Ki (PKMζ) was 76 µM, the “inhibition of PKMζ with DTT, in words” value (PKMζ; 1 mM DTT included) was “lost all inhibitory activity” and the “appearance in the presence of DTT” value (PKMζ; 1 mM DTT present) was “changed color”. The “inhibition of PKMζ without DTT, in words” value (PKMζ; assayed without dithiothreitol (DTT)) was “weak inhibitor of PKMζ”.

Compound CCCCCCCCCCCCCC(=O)N[C@@H](CCCNC(=N)N)C(=O)N[C@@H](CC(C)C)C(=O)N[C@@H](Cc1ccc(O)cc1)C(=O)N[C@@H](CCCNC(=N)N)C(=O)N[C@@H](CCCCN)C(=O)N[C@@H](CCCNC(=N)N)C(=O)N[C@H](C(=O)N[C@@H](Cc1c[nH]c2ccccc12)C(=O)N[C@@H](CCCNC(=N)N)C(=O)N[C@@H](CO)C(=O)N[C@@H](C)C(=O)NCC(=O)N[C@@H](CCCNC(=N)N)C(=O)O)[C@@H](C)CC [Scrambled ZIP] (Myristoyl-RLYRKRIWRSAGR-OH; N-terminus and C-terminus assumed) has a Ki (PKCζ) of 5.51 µM, a Ki (PKCι) of 4.92 µM and a Ki (PKMζ) of 15.4 µM. For the same compound, the “inhibition of PKMζ, PKCι and PKCζ compared (Ki), in words” value (PKMζ; in vitro kinase assay, PKMζ) was “inhibited PKMζ, PKCι and PKCζ with similar Ki values”.

For CCCCCCCCCCCCCC(=O)N[C@@H](CO)C(=O)N[C@H](C(=O)N[C@@H](Cc1ccc(O)cc1)C(=O)N[C@@H](CCCNC(=N)N)C(=O)N[C@@H](CCCNC(=N)N)C(=O)NCC(=O)N[C@@H](C)C(=O)N[C@@H](CCCNC(=N)N)C(=O)N[C@@H](CCCNC(=N)N)C(=O)N[C@@H](Cc1c[nH]c2ccccc12)C(=O)N[C@@H](CCCNC(=N)N)C(=O)N[C@@H](CCCCN)C(=O)N[C@@H](CC(C)C)C(=O)O)[C@@H](C)CC [ZIP, myristoylated zeta inhibitory peptide] (Myristoyl-SIYRRGARRWRKL-OH; C-terminus assumed), the Ki (PKCζ) was 1.7 µM, the Ki (PKCι) was 1.43 µM and the “t statistic for ZIP versus saline, cocaine CPP” value [1] was 2.258. The “object location memory performance, in words” value [2] was “impaired”, the “performance in cued fear conditioning, in words” value (fear memory in rats) was “impaired” and the “cocaine reward memory, in words” value [3] was “can erase cocaine reward memory”. For the same compound, the Ki (PKMζ) was 2.11 µM, the “difference in Ki values between ZIP and scrambled ZIP” value (PKMζ; PKMζ, in vitro kinase assay) was 7.3 -fold and the “inhibition of PKMζ, PKCι and PKCζ compared (Ki), in words” value (PKMζ; in vitro kinase assay, PKMζ) was “inhibited PKMζ, PKCι and PKCζ with similar Ki values”.

For COC(=O)[C@H]1[C@@H](OC(=O)c2ccccc2)C[C@@H]2CC[C@H]1N2C [cocaine], the “cocaine CPP index, Prkcz−/− versus wild-type, in words” value [4] was “no genotype difference in the cocaine CPP index”.
